These results are taken from ChEMBL document CHEMBL5360637, “Ravidomycin Analogs from Streptomyces sp. Exhibit Altered Antimicrobial and Cytotoxic Selectivity” (J Nat Prod, 2023).

In one test the test system is Pseudomonas aeruginosa. As to the kind of experiment: Antibacterial activity against Pseudomonas aeruginosa PAO1 assessed as bacterial growth inhibition incubated for 24 hrs by microtiter plate reader analysis. In kind it is functional. The procedure, abridged:
(§1)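 Broth microdilution in Mueller-Hinton broth (P. aeruginosa PAO1 is the mexAB-oprM strain). Overnight cultures were diluted 1:1000 and 200 μL was added to wells holding 2 μL of compound in DMSO. Plates were incubated 24 h at room temperature under room fluorescent light, then OD600 was read. MIC was taken as the lowest concentration keeping OD600 from rising above 0.1.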

A further test concerns Candida albicans. Put plainly: Antifungal activity against Candida albicans SC5314 assessed as bacterial growth inhibition incubated for 24 hrs by microtiter plate reader analysis. In kind it is functional. In a few lines:
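C. albicans was grown in RPMI 1640 with 165 mM MOPS, pH 7.0. Overnight culture was diluted 1:1000 and 200 μL was added to wells holding 2 μL of compound in DMSO. Plates were incubated 24 h at room temperature under room fluorescent light, then OD600 was read. MIC was the lowest concentration preventing OD600 from exceeding 0.1.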

The next test has as its system HCC1806. As to the kind of experiment: Cytotoxicity against human HCC1806 cells assessed as reduction in cell viability incubated for 72 hrs by Cell-titer glo assay. In kind it is functional, cell-based. To be noted: HCC1806, 72 h. In a few lines: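 HCC1806 cells were grown in DMEM with 10% FBS, penicillin/streptomycin and 1% GlutaMax, were mycoplasma-tested and kept ≤4 weeks. Cells were seeded at 2500 per well and treated after 24 h, with six wells per dose, against a 0.1% DMSO vehicle. CellTiter-Glo 2.0 luminescence was read at 72 h. IC50 came from a log(inhibitor) vs normalized response least-squares fit of % viability relative to DMSO.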

The test system of a further test is Staphylococcus aureus. As to the kind of experiment: Antibacterial activity against Staphylococcus aureus Newman assessed as bacterial growth inhibition incubated for 24 hrs by microtiter plate reader analysis. It is filed as functional. The procedure, abridged: as §1

Structures are written as SMILES. Values after ≈ are worked out from the molar mass of the structure shown. Bounds are passed on as bounds.

As for `C=Cc1cc(OC)c2c(c1)c(=O)oc1c2cc(OC)c2c(O)ccc([C@@H]3O[C@H](C)[C@H](OC(C)=O)[C@H](O)[C@H]3O)c21`, the MIC is 50 µg/mL (≈ 93.2 µM) with Pseudomonas aeruginosa, 6.3 µg/mL (≈ 11.7 µM) in the test with Candida albicans and 0.003 µg/mL (≈ 0.00559 µM) with Staphylococcus aureus. The IC50 with HCC1806 worked out at 5100 nM.
Consider `C=Cc1cc(OC)c2c(c1)c(=O)oc1c2cc(OC)c2c(O)ccc([C@@H]3O[C@H](C)[C@H](O)[C@H](NC)[C@H]3O)c21`, for which the figures for the MIC in the test with Pseudomonas aeruginosa, in the test with Candida albicans and in the test on Staphylococcus aureus were 6.3 µg/mL (≈ 12.4 µM), 0.78 µg/mL (≈ 1.54 µM) and 0.049 µg/mL (≈ 0.0965 µM), respectively. In addition, the IC50 in the test on HCC1806 stood at 53 nM.
The like results for `COc1cc2c(oc(=O)c3cc([C@H](C)O)cc(OC)c32)c2c([C@@H]3O[C@H](C)[C@H](O)[C@H](N(C)C)[C@H]3O)ccc(O)c12` were, in that order, more than 13 µg/mL, more than 13 µg/mL, 13 µg/mL (≈ 24.1 µM) and more than 10000 nM.
For `C=Cc1cc(OC)c2c(c1)c(=O)oc1c2cc(OC)c2c(O)ccc([C@@H]3O[C@H](C)[C@H](O)[C@H](N(C)C)[C@H]3O)c21`, the MIC with Pseudomonas aeruginosa worked out at 3.1 µg/mL (≈ 5.94 µM); in the test on Candida albicans it was 0.78 µg/mL (≈ 1.5 µM); with Staphylococcus aureus, 0.006 µg/mL (≈ 0.0115 µM). Besides, the IC50 in the test with HCC1806 is 81 nM.
As for `C=Cc1cc(OC)c2c(c1)c(=O)oc1c2cc(OC)c2c(O)ccc([C@@H]3O[C@H](C)[C@H](O)[C@H](N(C)C(=O)OC)[C@H]3O)c21`, the figures for the minimal inhibitory concentration (MIC) in the test on Pseudomonas aeruginosa, with Candida albicans and with Staphylococcus aureus were 50 µg/mL (≈ 88.4 µM), 6.3 µg/mL (≈ 11.1 µM) and 0.003 µg/mL (≈ 0.0053 µM), respectively. Besides, the IC50 in the test on HCC1806 came out at 550 nM.
Consider `C=Cc1cc(OC)c2c(c1)c(=O)oc1c2cc(OC)c2c(O)ccc([C@@H]3O[C@H](C)[C@H](O)[C@H](OC(C)=O)[C@H]3O)c21`, for which the MIC was more than 100 µg/mL in the test with Pseudomonas aeruginosa, 6.3 µg/mL (≈ 11.7 µM) in the test on Candida albicans and 0.006 µg/mL (≈ 0.0112 µM) in the test with Staphylococcus aureus. For the same molecule, the IC50 in the test on HCC1806 is 370 nM.
Take `CCc1cc(OC)c2c(c1)c(=O)oc1c2cc(OC)c2c(O)ccc([C@@H]3O[C@H](C)[C@H](O)[C@H](N(C)C)[C@H]3O)c21`: the MIC in the test on Pseudomonas aeruginosa is more than 100 µg/mL; in the test on Candida albicans, 25 µg/mL (≈ 47.7 µM); in the test on Staphylococcus aureus, 0.78 µg/mL (≈ 1.49 µM). In the test with HCC1806, the IC50 was more than 10000 nM.
The matching figures for `C=Cc1cc(O)c2c(c1)c(=O)oc1c2cc(OC)c2c(O)ccc([C@@H]3O[C@H](C)[C@H](O)[C@H](N(C)C)[C@H]3O)c21`: more than 13 µg/mL, 13 µg/mL (≈ 25.6 µM), 0.39 µg/mL (≈ 0.768 µM) and more than 10000 nM.
For `C=Cc1cc(OC)c2c(c1)c(=O)oc1c2cc(OC)c2c(O)ccc([C@@H]3O[C@H](C)[C@H](O)[C@H](O)[C@H]3O)c21`, the MIC was determined as 3.1 µg/mL (≈ 6.27 µM) in the test on Pseudomonas aeruginosa, 13 µg/mL (≈ 26.3 µM) with Candida albicans and 0.006 µg/mL (≈ 0.0121 µM) in the test on Staphylococcus aureus. The IC50 in the test with HCC1806 turned out to be 3600 nM.
For `C=Cc1cc(OC)c2c(c1)c(=O)oc1c2cc(OC)c2c(O)ccc([C@@H]3O[C@H](C)[C@H](O)[C@H](N(C)C(C)=O)[C@H]3O)c21`, the MIC in the test on Pseudomonas aeruginosa came out at 50 µg/mL (≈ 91 µM); in the test on Candida albicans it was 13 µg/mL (≈ 23.7 µM); in the test on Staphylococcus aureus, 0.006 µg/mL (≈ 0.0109 µM). The half-maximal inhibitory concentration (IC50) with HCC1806 worked out at 1700 nM.
The like results for `C=Cc1cc(OC)c2c(c1)c(=O)oc1c2cc(OC)c2c(O)ccc([C@@H]3O[C@H](C)[C@H](O)C[C@H]3O)c21` were, in that order, 50 µg/mL (≈ 104 µM), 6.3 µg/mL (≈ 13.2 µM), 0.1 µg/mL (≈ 0.209 µM) and more than 10000 nM.
The like results for `C=Cc1cc(OC)c2c(c1)c(=O)oc1c2cc(OC)c2c(O)ccc([C@@H]3O[C@H](C)[C@H](O)[C@H](NC(=O)OC)[C@H]3O)c21` were, in that order, 25 µg/mL (≈ 45.3 µM), 6.3 µg/mL (≈ 11.4 µM), 0.012 µg/mL (≈ 0.0218 µM) and 710 nM.
For `COc1cc2c(oc(=O)c3cc(C)cc(OC)c32)c2c([C@@H]3O[C@H](C)[C@H](O)[C@H](N(C)C)[C@H]3O)ccc(O)c12`, the MIC is more than 100 µg/mL with Pseudomonas aeruginosa, 100 µg/mL (≈ 196 µM) in the test with Candida albicans and 1.6 µg/mL (≈ 3.14 µM) in the test on Staphylococcus aureus. Besides, in the test with HCC1806, the IC50 is 3600 nM.
The matching figures for `C=Cc1cc(OC)c2c(c1)c(=O)oc1c2cc(OC)c2c(O)ccc([C@@H]3O[C@H](C)[C@H](O)[C@H](O)[C@H]3OC(C)=O)c21`: more than 100 µg/mL, more than 25 µg/mL, 0.049 µg/mL (≈ 0.0913 µM) and 870 nM.
For the molecule `C=Cc1cc(OC)c2c(c1)c(=O)oc1c2cc(OC)c2c(O)ccc([C@@H]3O[C@H](C)[C@H](O)[C@H](NC(C)=O)[C@H]3O)c21`, the MIC in the test on Pseudomonas aeruginosa was more than 13 µg/mL; in the test on Candida albicans it was 13 µg/mL (≈ 24.3 µM); in the test on Staphylococcus aureus it was 0.1 µg/mL (≈ 0.187 µM). Further, the IC50 with HCC1806 was more than 10000 nM.
For the molecule `C=Cc1cc(OC)c2c(c1)c(=O)oc1c2cc(OC)c2c(O)ccc([C@@H]3O[C@H](C)[C@H](OC(C)=O)[C@H](N(C)C)[C@H]3O)c21`, the MIC in the test with Pseudomonas aeruginosa was 13 µg/mL (≈ 23.1 µM); in the test on Candida albicans, 0.39 µg/mL (≈ 0.692 µM); in the test with Staphylococcus aureus, 0.39 µg/mL (≈ 0.692 µM). For the same molecule, the IC50 in the test on HCC1806 was found to be 42 nM.
